Values joined by “and” are separate entries in the source; they are usually repeats but may differ in a detail not shown here. Equal values may be shown once.
Test system: U2OS
Test: Multiplex assay against U2OS
Type: toxicity, cell-based
Conditions: human
Method in brief: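 Tubulin, mitochondrial-mass and membrane-permeability phenotypes are per cents of healthy-nucleus cells. Cells were gated by CellPathfinder machine learning into Hoechst high-intensity objects or normal cells, normal cells into healthy, pyknosed or fragmented nuclei, and pyknosed cells into mitotic or apoptotic. Before that, live cells stained at seeding with Hoechst33342, BioTracker Green Microtubule Cytoskeleton Dye, MitoTracker Red and Annexin V Alexa Fluor 680 were imaged on a CQ1 microscope at 37°C and 5% CO2 after compound addition.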

[1] = 12 h, 1 µM, compound concentration 1 uM
[2] = 12 h, 10 µM, compound concentration 10 uM
[3] = 24 h, 1 µM, compound concentration 1 uM
[4] = 24 h, 10 µM, compound concentration 10 uM
[5] = 48 h, 1 µM, compound concentration 1 uM
[6] = 48 h, 10 µM, compound concentration 10 uM

Cn1cnc(-c2cnc(O[C@H]3CCN(C(=O)Cc4ccc(OC(F)(F)F)cc4)C[C@H]3F)c(C(N)=O)c2)c1
Population Apoptotic (%) [1]: 46.88% and 25%
Population Healthy Nuclei (%) [1]: 91.05% and 84.18%
Population Hoechst High Intensity Objects (%) [1]: 0%
Population Mitotic Cells (%) [1]: 53.12% and 75%
Population Normal (%) [1]: 100%
Population Pyknosed Nuclei (%) [1]: 8.42% and 13.56%
Population Apoptotic (%) [2]: 38.46% and 23.33%
Population Healthy Nuclei (%) [2]: 82.47% and 74.67%
Population Hoechst High Intensity Objects (%) [2]: 0.26% and 0%
Population Mitotic Cells (%) [2]: 61.54% and 76.67%
Population Normal (%) [2]: 99.74% and 100%
Population Pyknosed Nuclei (%) [2]: 16.75% and 20%
Population Apoptotic (%) [3]: 37.74% and 45.16%
Population Healthy Nuclei (%) [3]: 89.71% and 85.37%
Population Hoechst High Intensity Objects (%) [3]: 0.17% and 0%
Population Mitotic Cells (%) [3]: 62.26% and 54.84%
Population Normal (%) [3]: 99.83% and 100%
Population Pyknosed Nuclei (%) [3]: 9.09% and 12.6%
Population Apoptotic (%) [4]: 46.15% and 28.21%
Population Healthy Nuclei (%) [4]: 86.69% and 75.26%
Population Hoechst High Intensity Objects (%) [4]: 0% and 0.51%
Population Mitotic Cells (%) [4]: 53.85% and 71.79%
Population Normal (%) [4]: 100% and 99.49%
Population Pyknosed Nuclei (%) [4]: 12.36% and 20.1%
Population Apoptotic (%) [5]: 32.56% and 44.19%
Population Healthy Nuclei (%) [5]: 89.01% and 86.44%
Population Hoechst High Intensity Objects (%) [5]: 0% and 0.24%
Population Mitotic Cells (%) [5]: 67.44% and 55.81%
Population Normal (%) [5]: 100% and 99.76%
Population Pyknosed Nuclei (%) [5]: 7.88% and 10.41%
Population Apoptotic (%) [6]: 53.41% and 48.57%
Population Healthy Nuclei (%) [6]: 86.7% and 85.71%
Population Hoechst High Intensity Objects (%) [6]: 0%
Population Mitotic Cells (%) [6]: 46.59% and 51.43%
Population Normal (%) [6]: 100%
Population Pyknosed Nuclei (%) [6]: 9.51% and 11.63%

Cl.Cl.N#Cc1ccc(O[C@@H]2c3ccccc3C[C@H]2N2CCC[C@@H](N)C2)c(Cl)c1
Population Apoptotic (%) [1]: 27.27% and 23.68%
Population Fragmented Nuclei (%) [1]: 3.65% and 1.32%
Population Healthy Nuclei (%) [1]: 79.64% and 73.51%
Population Hoechst High Intensity Objects (%) [1]: 0%
Population Membrane Permeable-Phenotype (%) [1]: 24.05% and 54.05%
Population Mitotic Cells (%) [1]: 72.73% and 76.32%
Population Normal (%) [1]: 100%
Population Pyknosed Nuclei (%) [1]: 16.72% and 25.17%
Population Tubulin-Different-Phenotype (%) [1]: 57.25% and 71.17%
Total Cell Count [1]: 329 and 151
Population Apoptotic (%) [2]: 46.21% and 25.32%
Population Fragmented Nuclei (%) [2]: 4.14% and 2.88%
Population Healthy Nuclei (%) [2]: 56.8% and 40.29%
Population Hoechst High Intensity Objects (%) [2]: 0%
Population Membrane Permeable-Phenotype (%) [2]: 11.98% and 32.14%
Population Mitochondria Different-Phenotype (%) [2]: 63.54% and 89.29%
Population Mitotic Cells (%) [2]: 53.79% and 74.68%
Population Normal (%) [2]: 100%
Population Pyknosed Nuclei (%) [2]: 39.05% and 56.83%
Population Tubulin-Different-Phenotype (%) [2]: 88.02% and 89.29%
Total Cell Count [2]: 338 and 139
Population Apoptotic (%) [3]: 47.5% and 39.47%
Population Fragmented Nuclei (%) [3]: 2.74% and 2.58%
Population Healthy Nuclei (%) [3]: 77.31% and 72.9%
Population Hoechst High Intensity Objects (%) [3]: 0%
Population Membrane Permeable-Phenotype (%) [3]: 19.35% and 35.4%
Population Mitotic Cells (%) [3]: 52.5% and 60.53%
Population Normal (%) [3]: 100%
Population Pyknosed Nuclei (%) [3]: 19.95% and 24.52%
Population Tubulin-Different-Phenotype (%) [3]: 32.58% and 69.03%
Total Cell Count [3]: 401 and 155
Population Apoptotic (%) [4]: 64.9% and 68.09%
Population Fragmented Nuclei (%) [4]: 3.82% and 4.96%
Population Healthy Nuclei (%) [4]: 51.76% and 28.37%
Population Hoechst High Intensity Objects (%) [4]: 0%
Population Membrane Permeable-Phenotype (%) [4]: 9.09% and 12.5%
Population Mitochondria Different-Phenotype (%) [4]: 73.3% and 92.5%
Population Mitotic Cells (%) [4]: 35.1% and 31.91%
Population Normal (%) [4]: 100%
Population Pyknosed Nuclei (%) [4]: 44.41% and 66.67%
Population Tubulin-Different-Phenotype (%) [4]: 88.64% and 90%
Total Cell Count [4]: 340 and 141
Population Apoptotic (%) [5]: 60.55% and 72.41%
Population Fragmented Nuclei (%) [5]: 2.44% and 3.43%
Population Healthy Nuclei (%) [5]: 79.8% and 63.43%
Population Hoechst High Intensity Objects (%) [5]: 0%
Population Mitotic Cells (%) [5]: 39.45% and 27.59%
Population Normal (%) [5]: 100%
Population Pyknosed Nuclei (%) [5]: 17.75% and 33.14%
Population Apoptotic (%) [6]: 73.29% and 91.21%
Population Fragmented Nuclei (%) [6]: 7.46% and 4.9%
Population Healthy Nuclei (%) [6]: 56.22% and 31.47%
Population Hoechst High Intensity Objects (%) [6]: 0% and 0.69%
Population Membrane Permeable-Phenotype (%) [6]: 5.75% and 15.56%
Population Mitochondria Different-Phenotype (%) [6]: 52.21% and 86.67%
Population Normal (%) [6]: 100% and 99.31%
Population Pyknosed Nuclei (%) [6]: 36.32% and 63.64%
Population Tubulin-Different-Phenotype (%) [6]: 66.37% and 84.44%
Total Cell Count [6]: 402 and 144

Reference: ChEMBL document CHEMBL5724801, “EUbOPEN Chemogenomics Library - Multiplex” (2024)
